# In ChEMBL document CHEMBL4819027, “Design, synthesis and biological evaluation of novel 2-(4-(1H-indazol-6-yl)-1H-pyrazol-1-yl)acetamide derivatives as potent VEGFR-2 inhibitors” (Eur J Med Chem, 2021):
# The source made the active and inactive calls. The rule behind the calls is not given here.
# What was measured:
# [1] = molecular target: T1, Vascular endothelial growth factor receptor 2 (Homo sapiens, UniProt P35968); experiment: Inhibition of VEGFR2 in human HGC-27 cells assessed as downregulation of mTOR phosphorylation at Ser2448 at 0.1 to 1 uM after 24 hrs by Westernblot analysis; type: cell-based; settings: dose 0.1-1 µM
# T1 sequence (P35968 whole entry): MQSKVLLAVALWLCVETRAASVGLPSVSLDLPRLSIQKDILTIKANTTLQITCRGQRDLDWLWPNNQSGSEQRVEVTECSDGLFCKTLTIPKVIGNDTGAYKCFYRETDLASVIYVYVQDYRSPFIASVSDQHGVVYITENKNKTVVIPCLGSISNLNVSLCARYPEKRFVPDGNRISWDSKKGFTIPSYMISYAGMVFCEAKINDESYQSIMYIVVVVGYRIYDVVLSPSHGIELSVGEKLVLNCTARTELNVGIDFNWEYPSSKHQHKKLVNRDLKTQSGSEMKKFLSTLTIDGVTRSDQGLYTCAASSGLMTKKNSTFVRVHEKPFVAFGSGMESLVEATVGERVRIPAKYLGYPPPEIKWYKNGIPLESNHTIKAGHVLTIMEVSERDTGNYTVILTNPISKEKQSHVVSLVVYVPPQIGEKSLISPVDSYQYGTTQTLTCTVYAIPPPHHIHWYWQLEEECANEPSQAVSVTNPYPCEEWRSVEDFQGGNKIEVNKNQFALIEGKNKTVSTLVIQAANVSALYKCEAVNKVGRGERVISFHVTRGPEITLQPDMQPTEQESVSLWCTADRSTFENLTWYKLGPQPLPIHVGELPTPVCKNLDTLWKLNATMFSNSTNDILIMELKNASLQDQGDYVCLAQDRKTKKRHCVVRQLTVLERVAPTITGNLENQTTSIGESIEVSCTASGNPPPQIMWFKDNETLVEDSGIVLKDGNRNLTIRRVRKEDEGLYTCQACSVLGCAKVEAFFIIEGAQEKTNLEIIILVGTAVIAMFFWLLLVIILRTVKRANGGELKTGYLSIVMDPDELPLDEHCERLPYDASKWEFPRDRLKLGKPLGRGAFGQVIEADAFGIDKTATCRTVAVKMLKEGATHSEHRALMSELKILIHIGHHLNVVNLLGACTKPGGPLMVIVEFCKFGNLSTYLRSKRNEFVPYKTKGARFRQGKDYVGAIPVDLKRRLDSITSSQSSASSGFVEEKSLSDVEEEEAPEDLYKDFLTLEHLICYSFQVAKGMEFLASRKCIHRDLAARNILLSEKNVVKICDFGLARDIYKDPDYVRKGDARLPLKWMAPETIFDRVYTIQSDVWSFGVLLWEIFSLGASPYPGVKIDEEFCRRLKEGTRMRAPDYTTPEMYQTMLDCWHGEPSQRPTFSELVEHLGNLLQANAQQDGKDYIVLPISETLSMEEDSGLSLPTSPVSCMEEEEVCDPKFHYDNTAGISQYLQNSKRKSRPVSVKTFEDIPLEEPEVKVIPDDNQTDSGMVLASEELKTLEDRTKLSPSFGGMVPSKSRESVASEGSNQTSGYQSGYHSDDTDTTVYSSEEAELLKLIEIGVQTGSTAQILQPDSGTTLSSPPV
# How it was run: (§1)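 HGC-27 cells (1.0 × 10⁶ per 60 mm dish) were treated 24 h with 0.1% DMSO or compound (0.1, 0.5, 1 μM). RIPA lysates with phosphatase inhibitor were quantified by BCA and resolved on 8–12% SDS-PAGE onto nitrocellulose. Blots were probed for p-VEGFR-2 (Tyr1175), p-PI3K (Tyr607), p-AKT (Thr308) and p-mTOR (Ser2448), with ECL detection and densitometry; mean ± SEM.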
# GES1 = experiment: Cytotoxicity against human GES-1 cells assessed as inhibition of cell growth incubated for 72 hrs by MTT assay; type: cell-based; settings: GES1, 72 h
# How it was run: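 Log-phase cells were seeded at 5 × 10³ per well and attached 24 h. HT-29 and GES-1 were grown in DMEM-based medium, A549/HepG2/HGC-27 in RPMI-1640, HUVEC in ECM with ECGS; all media had 10% FBS. Cells were exposed to graded compound concentrations for 72 h at 37 °C. MTT (5 mg/mL stock) was added for 4 h, formazan dissolved in DMSO, and A490 read. IC50 was obtained by nonlinear sigmoidal regression; mean ± S.E. of three experiments.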
# HGC-27 [2] = experiment: Inhibition of cell migration at human HGC-27 cells measured up to 24 hrs by microscopic based wound healing assay; type: functional; settings: dose 0.1-1 µM, time hrs <=24
# How it was run: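 HGC-27 grown to 80–90% confluence in 6-well plates, serum-starved 12 h, scratched with 200 µL tip (~1 mm lane). Washed, then given complete medium alone or with compound (0.1, 0.5, 1 µM) or sorafenib positive control. Imaged by inverted microscope at 0, 6 and 24 h; relative scratch closure quantified; mean ± SD, three independent experiments.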
# [3] = molecular target: T1, Vascular endothelial growth factor receptor 2; experiment: Inhibition of VEGFR2-mediated angiogenesis in HUVEC cells assessed as reduction of phosphorylation of VEGFR-2 after 24 hrs by Westernblot analysis relative to control; type: cell-based; settings: dose 1-10 µM
# How it was run: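 HUVECs seeded at 1.0×10^6 cells/dish in ECM with 1% ECGS, 10% FBS; treated 24 h with test compound (1, 5, 10 µM), 0.1% DMSO vehicle or 10 µM sorafenib. Lysed in RIPA with PMSF and phosphatase inhibitor; 8–12% SDS-PAGE, nitrocellulose, milk block, CST primaries overnight 4 °C, HRP secondaries, ECL; p-VEGFR-2 (Tyr1175) densitometry; at least triplicate.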
# HGC-27 [4] = experiment: Antimigratory activity against human HGC-27 cells assessed as relative closure of scratches at 0.5 uM measured after 6 hrs by scratch wound healing assay relative to control; type: functional
# How it was run: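 HGC-27 monolayers at 80–90% confluence were serum-starved 12 h, then scratched to give 1 mm lanes. After a PBS wash, cells received complete medium with or without compound (0.1, 0.5, 1 μM). Wounds were imaged at 0, 6 and 24 h. Relative scratch closure was quantified against untreated control; mean ± SD of three experiments.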
# [5] = molecular target: T1, Vascular endothelial growth factor receptor 2; experiment: Inhibition of VEGFR2 in human HGC-27 cells assessed as reduction in VEGFR-2 phosphorylation after 24 hrs by westernblot analysis; type: cell-based; how it was run: as §1
# HGC-27 [6] = experiment: Induction of intracellular ROS generation in human HGC-27cells assessed as increase in fluorescence intensity at 0.5 uM incubated for 24 hrs by DCFH-DA staining-based flow cytometric analysis (reference value: 712); type: functional
# HGC-27 [7] = experiment: Antimigratory activity against human HGC-27 cells assessed as number of migration cells at 0.5 uM measured after 24 hrs by transwell migration assay (reference value: 320); type: functional
# HGC-27 [8] = experiment: Induction of apoptosis in human HGC-27 cells assessed as late apoptotic cells level at 1 uM incubated for 24 hrs by propidium iode and annexin V-FITC staining based flow cytometry (reference value: 0.86); type: functional
# How it was run: (§2)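 HGC-27 cells (1.0 × 10⁶ per 60 mm dish) were treated 24 h with 0.1% DMSO or compound (0.1, 0.5, 1 μM). Cells were stained with Annexin V-FITC in HEPES/NaCl/CaCl₂ binding buffer (pH 7.4) for 15 min at room temperature, then with PI for 10 min. About 10 000 events were acquired by flow cytometry to give viable, early apoptotic, late apoptotic and necrotic fractions.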
# HGC-27 [9] = experiment: Downregulation of MMP-9 protein expression in human HGC-27 cells incubated for 24 hrs by immunoblot analysis; type: functional, cell-based
# How it was run: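 HGC-27 cells (1.0 × 10⁶ per 60 mm dish) were treated 24 h with 0.1% DMSO or compound (0.1, 0.5, 1 μM). Cells were lysed in RIPA with PMSF and phosphatase inhibitor, and protein measured by BCA. Lysates were run on 8–12% SDS-PAGE, transferred to nitrocellulose and probed with primary antibodies overnight at 4 °C, then HRP secondary. Bands were detected by ECL and densitometry; at least triplicate.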
# HGC-27 [10] = experiment: Induction of apoptosis in human HGC-27 cells assessed as late apoptotic cells level at 0.5 uM incubated for 24 hrs by propidium iode and annexin V-FITC staining based flow cytometry (reference value: 0.86%); type: functional; how it was run: as §2
# HGC-27 [11] = experiment: Induction of apoptosis in human HGC-27 cells assessed as early apoptotic cells level at 0.5 uM incubated for 24 hrs by propidium iode and annexin V-FITC staining based flow cytometry (reference value: 1.48%); type: functional; how it was run: as §2
# HGC-27 [12] = experiment: Induction of apoptosis in human HGC-27 cells assessed as downregulation of Bcl-xl protein expression at incubated for 24 hrs by western blot analysis; settings: dose 0.1-1 µM
# HGC-27 [13] = experiment: Antimigratory activity against human HGC-27 cells assessed as number of migration cells at 1 uM measured after 24 hrs by transwell migration assay (reference value: 320); type: functional
# [14] = molecular target: T1, Vascular endothelial growth factor receptor 2; experiment: Inhibition of VEGFR2 in human HGC-27 cells assessed as downregulation of VEGFR2 phosphorylation at Tyr1175 at 0.1 to 1 uM after 24 hrs by Westernblot analysis; type: cell-based; settings: dose 0.1-1 µM; how it was run: as §1
# HGC-27 [15] = experiment: Induction of apoptosis in human HGC-27 cells assessed as total apoptotic cells level at 1 uM incubated for 24 hrs by propidium iode and annexin V-FITC staining based flow cytometry; type: functional; how it was run: as §2
# HGC-27 [16] = experiment: Induction of apoptosis in human HGC-27 cells assessed as viable cells level at 1 uM incubated for 24 hrs by propidium iode and annexin V-FITC staining based flow cytometry (reference value: 96.0%); type: functional; how it was run: as §2
# HGC-27 [17] = experiment: Antiinvasive activity against human HGC-27 cells assessed as reduction in cell invasion measured after 24 hrs by transwell invasion assay; type: functional, cell-based
# How it was run: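 Transwell inserts (12 μm pore) were precoated with Matrigel. HGC-27 cells at 5 × 10⁵ cells/mL were placed in the upper well in serum-free medium with compound (0.1, 0.5, 1 μM). The lower chamber held RPMI-1640 with 10% FBS. After 24 h at 37 °C, invaded cells were methanol-fixed and stained with 0.1% crystal violet. Cells were counted in three random fields; three independent experiments, mean ± SD.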
smiles,measurement,setting,value
CC(=O)Nc1n[nH]c2cc(-c3cnn(CC(=O)Nc4ccc(C)c(C(F)(F)F)c4)c3)ccc12,inhibition,[1],Active
same,IC50,GES1,187 µM
same,inhibition,HGC-27 [2],Dose-Dependent Effect
same,inhibition,[3],Dose-Dependent Effect
same,inhibition at 0.5 µM,HGC-27 [4],9.5%
same,inhibition,[5],Dose-Dependent Effect
same,Flu intensity,HGC-27 [6],945
same,Activity,HGC-27 [7],87
same,Activity,HGC-27 [8],17%
same,inhibition,HGC-27 [9],Dose-Dependent Effect
same,Activity,HGC-27 [10],11.2%
same,Activity,HGC-27 [11],8.35%
same,Activity,HGC-27 [12],Dose-Dependent Effect
same,Activity,HGC-27 [13],22
same,inhibition,[14],Active
same,Activity,HGC-27 [15],28.8%
same,Activity,HGC-27 [16],61.6%
same,inhibition,HGC-27 [17],Dose-Dependent Effect
